# Screening data deposited in PubChem BioAssay by several laboratories.
# B2AR ag: agonists of human beta-2 adrenergic receptor inducing internalization; P07550; Am2.2-beta2AR cells, FAP receptor internalization, flow cytometry; response, % (no concentration beside the values); 340,000 tested, 0.43% active;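 active = response above a set limit, near 3 SD of response in nonfluorescent compounds, cut at about 42% in these data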
# ABHD5 PLIN5 PPI: blocks binding of human ABHD5 to perilipin-5; Q00G26+Q8WTS1; Split G. princeps luciferase complementation, luminescence, 4 h; inhibition, % at 4 µM; 360,000 tested, 0.78% active;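 active = inhibition above the mean inhibition across every tested compound plus 3 SD, cut at about 22% in these data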;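 note: 0% = DMSO only wells and the 100% control is not disclosed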
# Target sequence (Q00G26 whole entry, looked up): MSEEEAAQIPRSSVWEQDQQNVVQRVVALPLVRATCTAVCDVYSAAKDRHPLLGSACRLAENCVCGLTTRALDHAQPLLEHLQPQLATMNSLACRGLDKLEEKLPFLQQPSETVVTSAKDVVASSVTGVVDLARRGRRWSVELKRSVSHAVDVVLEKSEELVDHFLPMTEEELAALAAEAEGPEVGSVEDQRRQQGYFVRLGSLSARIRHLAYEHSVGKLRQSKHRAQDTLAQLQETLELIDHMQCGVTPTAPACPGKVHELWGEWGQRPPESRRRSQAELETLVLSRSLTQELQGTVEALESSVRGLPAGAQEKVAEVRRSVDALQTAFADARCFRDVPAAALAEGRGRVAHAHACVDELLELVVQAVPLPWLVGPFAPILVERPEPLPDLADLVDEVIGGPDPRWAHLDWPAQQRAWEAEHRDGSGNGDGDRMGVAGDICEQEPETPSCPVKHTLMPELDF
# Target sequence (Q8WTS1 whole entry, looked up): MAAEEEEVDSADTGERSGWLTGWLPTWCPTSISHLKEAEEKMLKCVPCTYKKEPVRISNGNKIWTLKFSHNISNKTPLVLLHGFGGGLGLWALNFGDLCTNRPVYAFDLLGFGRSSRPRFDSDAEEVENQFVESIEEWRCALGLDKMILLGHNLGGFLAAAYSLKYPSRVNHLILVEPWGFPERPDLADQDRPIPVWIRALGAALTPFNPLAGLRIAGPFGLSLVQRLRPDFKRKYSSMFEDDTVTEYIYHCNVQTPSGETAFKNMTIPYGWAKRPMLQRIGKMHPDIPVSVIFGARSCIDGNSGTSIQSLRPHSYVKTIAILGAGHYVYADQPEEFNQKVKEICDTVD
# MC4R ag barr: agonists of human melanocortin 4 receptor (MC4R) beta-arrestin; P32245; U2OS MC4R beta-arrestin complementation, luminescence; percent of melanotan II response, DMSO zero; activation, % at 8.9 µM; 360,000 tested, 0.98% active; AID 540308;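 active = activation above a per-plate cutoff, the mean activation of sample wells on that plate plus 3 SD, cut at about 8% in these data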
# MC4R antagonist: human MC4R antagonism in cAMP assay; 360,000 tested, 0.48% active; AID 540295; inhibition, % at 6.5 µM; MC4R-expressing cells, MTII-stimulated cAMP, LANCE TR-FRET; P32245;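 active = inhibition above its plate's cutoff, the mean of tested wells on that plate plus 3 SD, cut at about 29% in these data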;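 note: 0% = Melanotan II alone and 100% = Melanotan II plus saturating MCL0020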
#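 Test system: U2OS cells stably expressing human melanocortin 4 receptor (MC4R); also added: Melanotan II challenge; compound: 6.5 µM single dose; timing: 30-min compound preincubation, 1-h Melanotan II challenge, 1-h detection, room temperature; signal: Eu-cAMP/anti-cAMP TR-FRET, emission 671 nm; repeats: one well per compound, no replicates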
# PfG6PD inh: PfG6PD (Plasmodium falciparum) enzyme inhibition | PfGluPho enzyme, NADPH resazurin-diaphorase fluorescence | inhibition, % at 20 µM | 350,000 tested, 0.78% active;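 active = inhibition reaching at least a set limit at 20 µM in the primary screen, cut at about 59% in these data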;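 note: 0% = DMSO wells with substrate and 100% = DMSO wells lacking glucose-6-phosphate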
# PfGluPho conf: confirmation of Plasmodium falciparum G6PD inhibitors | shares compounds with PfG6PD inh | recombinant PfGluPho, NADPH-diaphorase-resazurin fluorescence | inhibition, % at 20 µM | 2,400 tested, 34% active;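 active = inhibition of at least 50% at 20 µM in any single replicate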;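 note: 0% = DMSO with substrate and 100% = DMSO lacking glucose-6-phosphate substrate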
# Diaph ctr 10uM: diaphorase inhibition or oxidation at 10 uM NADPH; shares compounds with PfG6PD inh; diaphorase-coupled resazurin reduction, fluorescence, NADPH 10 uM; inhibition, % at 20 µM; 820 tested, 39% active;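 active = average inhibition reaching 50% or more with the compound at 20 µM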;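 note: resorufin red fluorescence formed as diaphorase reduces resazurin using NADPH; 0% = DMSO with enzyme and 100% = DMSO without enzyme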
# Diaphorase 30uM: counter-screen for P. falciparum G6PD inhibitors: diaphorase inhibitors, oxidizers; inhibition, % at 20 µM; 820 tested, 29% active; Diaphorase/resazurin coupled assay, resorufin fluorescence, 30 uM NADPH; shares compounds with PfG6PD inh;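 active = inhibition averaging 50% or more, tested at 20 µM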;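 note: 0% = DMSO with enzyme and 100% = DMSO wells lacking diaphorase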
# Numbers without * were called inactive; . = no result given. Sampled rows, rich in hits. Any-hit rate of the full collection: about 3%.
SMILES,B2AR ag,ABHD5 PLIN5 PPI,MC4R ag barr,MC4R antagonist,PfG6PD inh,PfGluPho conf,others
C#CC(C)OCC1CNC(=S)O1 (centres undefined),.,8,-1,-4,21,.,
COc1ccc(C(=O)N/N=C/c2ccc(OC)c(CN3CCc4cc(OC)c(OC)cc4C3C)c2)cc1 (centres undefined),6,0,-2,10,-3,.,
O=C(N/N=C\c1ccccc1)c1sccc1-n1cccc1,-1,-4,1,-4,45,.,
COc1ccc(CC(=S)N2CCOCC2)cc1,4,-1,0,1,66*,10,
Cc1nnc(NC(=O)CCS(=O)(=O)c2ccccc2)s1,-5,-3,4,20,-18,.,
CCOc1ccccc1-n1c(=S)sc2c(=O)n(-c3ccc(F)cc3)c(SCC(=O)O)nc21,-2,9,-2,6,69*,17,
CN(C)S(=O)(=O)c1cccc(N=C2NN=C(c3ccccc3)CS2)c1,.,.,.,.,18,.,
CN(C(=O)c1cc2n(n1)C(C(F)(F)F)CC(c1ccco1)N2)c1ccccc1 (centres undefined),-4,9,-1,-9,94*,66*,Diaph ctr 10uM=80*;Diaphorase 30uM=53*
Cc1cc(C(=O)Nc2cccc3ccccc23)c(C)o1,-5,5,0,4,-4,.,
Cc1cc(C(=O)N/N=C/c2cccc([N+](=O)[O-])c2)c(C)n1-c1ccccc1,1,-5,-2,3,60*,28,
O=C(N/N=C/c1cccc2ccccc12)c1ccccc1Cl,-5,-1,0,-1,83*,46,
CC(C)OP(=O)(c1ccc(N(C)C)cc1)C(O)c1ccc(N(C)C)cc1 (centres undefined),7,-3,-2,6,68*,8,
COc1ccc(S(=O)(=O)N(C)C[C@@H]2OCc3cnnn3CCCC(=O)N([C@H](C)CO)C[C@@H]2C)cc1,.,-5,0,9,1,.,
Cc1cc(C)c(C#N)c(=N)o1,1,0,-3,-4,66*,47,
COc1ccc(NC2CCCN(Cc3cccc4cnccc34)C2)cc1 (centres undefined),-3,-2,3,10,10,.,
CCc1cc2c(=O)c(-c3nc(C)cs3)coc2cc1O,6,3,6,13,76*,30,
O=C(N=C1SC2CS(=O)(=O)CC2N1c1ccc(F)cc1F)C1CC1 (centres undefined),-1,-4,-3,25,6,.,
Cc1ccc(Nc2nnc(SCC(=O)c3ccc(O)cc3O)s2)cc1,9,-7,2,0,68*,33,
COc1cccc(Nc2cc(C)c3ccccc3n2)c1,6,4,0,0,61*,-10,
O=c1c2ccccc2sn1-c1ccccc1F,.,-19,0,0,122*,109*,Diaph ctr 10uM=-8;Diaphorase 30uM=8
O=C(Nc1cc(C(F)(F)F)ccc1N1CCOCC1)C1Cc2ccccc2CN1C(=O)c1ccco1 (centres undefined),1,5,0,-4,81*,23,
COc1c2ccoc2c(OC[C@@H](O)C(C)(C)O)c2oc(=O)ccc12,-8,7,0,4,9,.,
CCCn1cc(S(=O)(=O)CC(=O)Nc2ccc(OC)cc2OC)c2ccccc21,-11,-4,-2,14,67*,68*,Diaph ctr 10uM=42;Diaphorase 30uM=33
